ChEMBL document CHEMBL2010760, “New insights into the structure-cytotoxicity relationship of spirostan saponins and related glycosides” (Bioorg Med Chem, 2012)
Calls of active or inactive are those of the source. The rule behind the calls is not given here.

Assays:
HL-60 [1] = test: Cytotoxicity against human HL60 cells assessed as cell viability after 72 hrs by MTT assay; type: functional, cell-based; conditions: HL-60, 72 h
Summary of the method: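 HL-60 myeloid leukemia cells in RPMI 1640 with 10% heat-inactivated FBS, penicillin/streptomycin, 37 °C, 5% CO2. Exponentially growing cells (1 × 10⁴/well) exposed to 0.3–100 µM glycoside (100 mM DMSO stocks) for 72 h. MTT read at 570 nm. Survival taken as percent of control absorbance. IC50 from concentration–response curves fitted per experiment (DeLean equation). Triplicate determinations.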

HL-60 [2] = test: Induction of apoptosis in human HL60 cells assessed as caspase 8 activation measuring cleavage of tetrapeptide IETD-pNA at 1 to 10 uM after 24 hrs; type: functional, cell-based
Summary of the method: (§1)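 HL-60 cells treated with increasing glycoside concentrations and harvested at 24 h. Lysates assayed colorimetrically with DEVD-pNA (caspase-3/7), IETD-pNA (caspase-8) and LEHD-pNA (caspase-9). Activity expressed as fold increase over control, mean ± SE. Two independent experiments, each in duplicate.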

HL-60 [3] = test: Induction of apoptosis in human HL60 cells assessed as fragmented chromatin at 10 uM after 24 hrs by Hoechst 33258 staining method; type: functional, cell-based
Summary of the method: (§2)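 Nuclear chromatin condensation and fragmentation in HL-60 cells scored by fluorescent microscopy after Hoechst 33258 staining. Treated cells compared with control cells.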

HL-60 [4] = test: Induction of apoptosis in human HL60 cells assessed as morphological changes at 10 uM after 24 hrs by phase contrast microscopy; type: functional, cell-based
Summary of the method: (§3)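 HL-60 cells cultured in RPMI 1640/10% FBS at 37 °C, 5% CO2. Treated with 10 µM glycoside for 24 h. Representative fields examined by inverted phase contrast microscopy for morphology and growth.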

HL-60 [5] = test: Induction of apoptosis in human HL60 cells assessed as increase in hypodiploid cells at sub-G1 fraction at 10 uM after 24 hrs by propidium iodide based flow cytometry relative to control; type: functional
Summary of the method: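 HL-60 cells incubated with 10 µM glycoside for 24 h, labelled with propidium iodide and analysed by flow cytometry. Hypodiploid (sub-G1) fraction compared with control cells.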

HL-60 [6] = test: Induction of apoptosis in human HL60 cells assessed as caspase 3/7 activation measuring cleavage of tetrapeptide DEVD-pNA at 1 to 10 uM after 24 hrs; type: functional, cell-based; summary of the method: as §1
HL-60 [7] = test: Induction of apoptosis in human HL60 cells assessed as caspase 9 activation measuring cleavage of tetrapeptide LEHD-pNA at 1 to 10 uM after 24 hrs; type: functional, cell-based; summary of the method: as §1
HL-60 [8] = test: Growth inhibition in human HL60 cells at 10 uM after 24 hrs by phase contrast microscopy; type: functional, cell-based; summary of the method: as §3
HL-60 [9] = test: Induction of apoptosis in human HL60 cells assessed as condensed chromatin at 10 uM after 24 hrs by Hoechst 33258 staining method; type: functional, cell-based; summary of the method: as §2

## C[C@@H]1CC[C@@]2(OC1)O[C@H]1C[C@H]3[C@@H]4CC(=O)[C@@]5(O)C[C@@H](O[C@@H]6O[C@H](CO)[C@@H](O)[C@H](O)[C@H]6O)CC[C@]5(C)[C@H]4CC[C@]3(C)[C@H]1[C@@H]2C
HL-60 [1]
  IC50: > 100 µM

## C[C@@H]1CC[C@@]2(OC1)O[C@H]1C[C@H]3[C@@H]4CC(=O)[C@@]5(O)C[C@@H](O[C@@H]6O[C@@H]7CO[C@@H](c8ccccc8)O[C@H]7[C@H](OC(=O)C(C)(C)C)[C@H]6O)CC[C@]5(C)[C@H]4CC[C@]3(C)[C@H]1[C@@H]2C
HL-60 [1]
  IC50: 3.3 µM

## C[C@@H]1CC[C@@]2(OC1)O[C@H]1C[C@H]3[C@@H]4CC[C@H]5C[C@@H](O[C@@H]6O[C@H](COC(=O)C(C)(C)C)[C@@H](O)[C@H](OC(=O)C(C)(C)C)[C@H]6O)CC[C@]5(C)[C@H]4CC(=O)[C@]3(C)[C@H]1[C@@H]2C
HL-60 [1]
  IC50: 12 µM

## C[C@@H]1CC[C@@]2(OC1)O[C@H]1C[C@H]3[C@@H]4CC(=O)[C@@]5(O)C[C@@H](O[C@@H]6O[C@H](CO)[C@@H](O[C@@H]7O[C@@H](C)[C@H](O)[C@@H](O)[C@H]7O)[C@H](O)[C@H]6O[C@@H]6O[C@@H](C)[C@H](O)[C@@H](O)[C@H]6O)CC[C@]5(C)[C@H]4CC[C@]3(C)[C@H]1[C@@H]2C
HL-60 [1]
  IC50: > 100 µM

## C[C@@H]1CC[C@@]2(OC1)O[C@H]1C[C@H]3[C@@H]4CC[C@H]5C[C@@H](O[C@@H]6O[C@H](CO)[C@@H](O)[C@H](O)[C@H]6O)CC[C@]5(C)[C@H]4CC(=O)[C@]3(C)[C@H]1[C@@H]2C
HL-60 [1]
  IC50: > 100 µM

## C[C@@H]1CC[C@@]2(OC1)O[C@H]1C[C@H]3[C@@H]4CC(=O)[C@@]5(O)C[C@@H](O[C@@H]6O[C@H](CO)[C@@H](O)[C@H](O)[C@H]6O[C@@H]6O[C@@H](C)[C@H](O)[C@@H](O)[C@H]6O)CC[C@]5(C)[C@H]4CC[C@]3(C)[C@H]1[C@@H]2C
HL-60 [1]
  IC50: 86.7 µM

## C[C@@H]1CC[C@@]2(OC1)O[C@H]1C[C@H]3[C@@H]4CC[C@H]5C[C@@H](O[C@@H]6O[C@H](CO)[C@@H](O)[C@H](O)[C@H]6O[C@@H]6O[C@@H](C)[C@H](O)[C@@H](O)[C@H]6O)CC[C@]5(C)[C@H]4CC(=O)[C@]3(C)[C@H]1[C@@H]2C
HL-60 [1]
  IC50: > 100 µM

## C[C@@H]1CC[C@@]2(OC1)O[C@H]1C[C@H]3[C@@H]4CC=C5C[C@@H](O[C@@H]6O[C@H](CO)[C@@H](O[C@@H]7O[C@@H](C)[C@H](O)[C@@H](O)[C@H]7O)[C@H](O)[C@H]6O[C@@H]6O[C@@H](C)[C@H](O)[C@@H](O)[C@H]6O)CC[C@]5(C)[C@H]4CC[C@]3(C)[C@H]1[C@@H]2C [DIOSCIN]
HL-60 [1]
  IC50: 3.8 µM

## C[C@@H]1CC[C@@]2(OC1)O[C@H]1C[C@H]3[C@@H]4CC(=O)[C@@]5(O)C[C@@H](O[C@@H]6O[C@H](CO[C@@H]7O[C@@H](C)[C@H](O)[C@@H](O)[C@H]7O)[C@@H](O[C@@H]7O[C@@H](C)[C@H](O)[C@@H](O)[C@H]7O)[C@H](O)[C@H]6O)CC[C@]5(C)[C@H]4CC[C@]3(C)[C@H]1[C@@H]2C
HL-60 [1]
  IC50: > 100 µM

## C[C@@H]1CC[C@@]2(OC1)O[C@H]1C[C@H]3[C@@H]4CC[C@H]5C[C@@H](O[C@@H]6O[C@H](CO)[C@@H](O[C@@H]7O[C@@H](C)[C@H](O)[C@@H](O)[C@H]7O)[C@H](O)[C@H]6O[C@@H]6O[C@@H](C)[C@H](O)[C@@H](O)[C@H]6O)CC[C@]5(C)[C@H]4CC(=O)[C@]3(C)[C@H]1[C@@H]2C
HL-60 [1]
  IC50: 4.3 µM

## C[C@@H]1CC[C@@]2(OC1)O[C@H]1C[C@H]3[C@@H]4CC[C@H]5C[C@@H](O[C@@H]6O[C@@H]7CO[C@@H](c8ccccc8)O[C@H]7[C@H](OC(=O)C(C)(C)C)[C@H]6O)CC[C@]5(C)[C@H]4CC(=O)[C@]3(C)[C@H]1[C@@H]2C
HL-60 [1]
  IC50: 45 µM

## C[C@@H]1CC[C@@]2(OC1)O[C@H]1C[C@H]3[C@@H]4CC(=O)[C@@]5(O)C[C@@H](O[C@@H]6O[C@H](COC(=O)C(C)(C)C)[C@@H](O)[C@H](OC(=O)C(C)(C)C)[C@H]6O)CC[C@]5(C)[C@H]4CC[C@]3(C)[C@H]1[C@@H]2C
HL-60 [2]
  Activity: Active
HL-60 [3]
  Activity: Active
HL-60 [1]
  IC50: 2.1 µM
HL-60 [4]
  Activity: Active
HL-60 [5]
  fold change (FC): 7
HL-60 [6]
  Activity: Active
HL-60 [7]
  Activity: Active
HL-60 [8]
  growth inhibition (GI): Active
HL-60 [9]
  Activity: Active

## C[C@@H]1CC[C@@]2(OC1)O[C@H]1C[C@H]3[C@@H]4CC[C@H]5C[C@@H](O[C@@H]6O[C@H](CO[C@@H]7O[C@@H](C)[C@H](O)[C@@H](O)[C@H]7O)[C@@H](O[C@@H]7O[C@@H](C)[C@H](O)[C@@H](O)[C@H]7O)[C@H](O)[C@H]6O)CC[C@]5(C)[C@H]4CC(=O)[C@]3(C)[C@H]1[C@@H]2C
HL-60 [1]
  IC50: > 100 µM
